The subject of series [1] is Liver microsome. The experiment in a line: Drug metabolism in human liver microsomes at 1 uM by LC/MS method. In kind it is ADME.
For series [2], the system named is Plasmodium berghei. Nature of the series: Antimalarial activity against Plasmodium berghei ANKA expressing GFP infected in NMRI mouse assessed as increase in mouse survival at 50 mg/kg, ip qd administered as single dose on day 0 to 4 of exposure measured on day 5 post exposure by FACS method (reference value: 7 days). The format is functional. Summed up: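 P. berghei ANKA GFP infection in mice, dosed intraperitoneally at 50 mg/kg/day × 4. An untreated control group and a chloroquine 10 mg/kg ip reference group were included. Read-outs were % reduction in parasitaemia and mean survival in days.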
(In general: In flow cytometry, cells or beads pass a laser one at a time.)

A short description of series [3]: Drug metabolism in mouse liver microsomes at 1 uM by LC/MS method. In kind it is ADME. For orientation: Liver microsomes are vesicles of endoplasmic reticulum, rich in cytochrome P450 enzymes.
The subject of series [4] is Liver microsome. The experiment in a line: Intrinsic clearance in human liver microsomes assessed as compound metabolized at 1 uM pre-incubated at 37 degC before addition of NADPH-generating system by LC/MS method. The format is ADME.
In series [5] the test system is Plasmodium berghei. The experiment in a line: Antimalarial activity against Plasmodium berghei ANKA expressing GFP infected in NMRI mouse assessed as inhibition of parasitemia at 50 mg/kg, ip qd administered as single dose on day 0 to 4 of exposure measured on day 5 post exposure by FACS method relative to control. The format is functional. The gist of the method:
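P. berghei ANKA GFP infection in mice; dosed intraperitoneally at 50 mg/kg/day × 4, with chloroquine 10 mg/kg ip as reference and untreated controls. Read-out was % reduction in parasitaemia relative to controls, with survival in days also recorded.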

A short description of series [6]: Solubility in phosphate buffer at pH 6.5 by nephelometry. The format is physicochemical.
For series [7], the system named is Liver. The experiment in a line: Intrinsic clearance in mouse liver microsomes assessed as compound metabolized at 1 uM pre-incubated at 37 degC before addition of NADPH-generating system by LC/MS method. The format is ADME.

The results in this text go back to ChEMBL document CHEMBL3632468, “Discovery and optimisation studies of antimalarial phenotypic hits” (Eur J Med Chem, 2015).

Converted amounts (≈) assume the structure as drawn.

Consider `Cc1cc(/C=C2\S/C(=N\c3ccccc3)N(C3CCCCC3)C2=O)c(C)n1-c1ccc(F)cc1`, for which the Drug metabolism entry in series [1] and in series [3] was “metabolite_notdetected” throughout. For the same molecule, in series [2], the Survival turned out to be 6 days. Moreover, the CLH worked out at 360 µL/min/mg in series [4] and 55 µL/min/mg in series [7]. Besides, in series [5], the inhibition in vivo at 50 mg/kg came to 12%. Moreover, in series [6], the solubility (kinetic) was determined as 0.8 µg/mL (≈ 1.69 µM).

Usually inhibition in vivo stands for the change of the read-out against control, counted positive when it falls. The kinetic solubility is solubility judged after dilution from a stock solution rather than from solid.
